Only some compounds are listed: those with a hit (about 2.2% of all), similar ones and a draw of the others.
Rin1 Abl inh – inhibitors of human Rin1-Abl protein interaction | P00519+Q13671 | TR-FRET Rin1/Abl binding, biochemical | inhibition, % at 7.35 µM | 360,000 tested, 0.4% active | AID 588664; in the data active = inhibition above about 5%, passing the limit was not always enough
PAD4 inh – PAD4 (human) enzyme inhibition. recombinant PAD4, RCA probe fluorescence polarization. inhibition, % at 6.36 µM. 330,000 tested, 0.41% active;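 active = percent inhibition above a cutoff equal to the mean of all tested compounds plus 3 SD, cut at about 15% in these data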;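 also: 0% = PAD4 with RCA probe and DMSO and 100% = probe without PAD4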
UBC13 polyUb – human UBC13 polyubiquitination inhibition; inhibition, % at 20 µM; AID 485273; 330,000 tested, 0.47% active; UBC13 polyubiquitin chain formation, TR-FRET; P61088; in the data active = inhibition above about 45%, passing the limit was not always enough
GSTO1 inh – GSTO1 inhibition, counter-screen for RBBP9 inhibitors. P78417. recombinant GSTO1, activity-based probe fluorescence polarization. inhibition, % at 5.96 µM. 300,000 tested, 1.1% active. AID 1974;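 active = inhibition above the campaign mean inhibition plus 3 SD, cut at about 35% in these data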;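 also: 0% = GSTO1-1 with DMSO and 100% = wells lacking GSTO1-1 enzyme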
SUMO HTRF inh – inhibitors of human SUMOylation (UBC9). HTRF SUMOylation assay, SAE1/SAE2 + UBC9, in vitro. inhibition, % at 35 µM. 290,000 tested, 0.36% active; in the data active = inhibition above about 50%, passing the limit was not always enough
Apaf1 inhib – inhibitors of human Apaf-1 apoptosome | O14727 | reconstituted apoptosome caspase-3 activity, DEVD-Rh110 fluorescence | inhibition, % at 20 µM | 330,000 tested, 0.71% active | AID 489030; active = inhibition of at least 40% at 20 µM;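 also: plate controls were DMSO wells for no effect and DEVD-CHO caspase inhibitor wells for full effect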
Target sequence (O14727 whole entry, looked up): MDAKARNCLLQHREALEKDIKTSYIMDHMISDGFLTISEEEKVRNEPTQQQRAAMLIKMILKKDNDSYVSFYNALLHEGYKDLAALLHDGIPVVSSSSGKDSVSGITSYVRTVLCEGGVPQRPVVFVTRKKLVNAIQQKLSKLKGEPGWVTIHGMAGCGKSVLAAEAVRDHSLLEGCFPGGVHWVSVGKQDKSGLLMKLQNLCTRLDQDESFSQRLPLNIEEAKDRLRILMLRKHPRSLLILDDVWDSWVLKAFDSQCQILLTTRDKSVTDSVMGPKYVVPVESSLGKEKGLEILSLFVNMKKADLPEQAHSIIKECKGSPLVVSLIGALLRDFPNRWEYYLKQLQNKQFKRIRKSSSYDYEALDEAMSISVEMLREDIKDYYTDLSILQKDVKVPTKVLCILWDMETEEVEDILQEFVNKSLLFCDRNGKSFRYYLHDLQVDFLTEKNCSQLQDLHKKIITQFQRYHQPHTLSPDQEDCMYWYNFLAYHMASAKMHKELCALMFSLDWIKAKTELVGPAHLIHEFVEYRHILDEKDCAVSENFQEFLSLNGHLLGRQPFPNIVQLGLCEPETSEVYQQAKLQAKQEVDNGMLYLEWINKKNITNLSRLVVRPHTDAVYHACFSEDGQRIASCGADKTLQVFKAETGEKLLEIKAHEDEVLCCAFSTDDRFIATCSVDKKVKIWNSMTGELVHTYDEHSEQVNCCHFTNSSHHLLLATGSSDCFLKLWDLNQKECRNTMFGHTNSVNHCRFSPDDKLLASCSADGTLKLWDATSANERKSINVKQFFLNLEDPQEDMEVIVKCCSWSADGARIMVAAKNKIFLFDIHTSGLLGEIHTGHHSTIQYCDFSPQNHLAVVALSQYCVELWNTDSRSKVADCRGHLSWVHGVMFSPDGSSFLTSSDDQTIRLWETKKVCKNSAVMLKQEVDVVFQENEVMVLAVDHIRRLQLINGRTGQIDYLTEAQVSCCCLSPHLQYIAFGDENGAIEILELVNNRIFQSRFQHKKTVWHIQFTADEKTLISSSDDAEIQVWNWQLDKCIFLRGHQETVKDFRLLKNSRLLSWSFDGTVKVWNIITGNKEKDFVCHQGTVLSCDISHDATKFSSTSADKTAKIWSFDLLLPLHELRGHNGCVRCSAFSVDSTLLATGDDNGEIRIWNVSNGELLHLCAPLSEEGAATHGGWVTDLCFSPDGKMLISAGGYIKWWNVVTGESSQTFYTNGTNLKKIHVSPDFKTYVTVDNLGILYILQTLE
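Assay system – apoptosome proteins · Medium – Hepes buffer, pH 7.5 · Also added – cytochrome c with DEVD-Rh110 · Timing – 30 min compound preincubation, 50 min activation, room temperature · Detection – Rh110 fluorescence, excitation 480 nm, emission 540 nm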
Numbers without * were called inactive.

How did COc1ccc2[nH]c3c4c(ccc3c2c1)C(=O)C=CC4=O do in these assays?
Rin1 Abl inh: 1; UBC13 polyUb: -67; SUMO HTRF inh: 13; Apaf1 inhib: 45*

How did O=C(/C=C/c1ccco1)N(c1ccccn1)c1ccccn1 do in these assays?
Rin1 Abl inh: 0; PAD4 inh: 5; UBC13 polyUb: -9; GSTO1 inh: 42*; SUMO HTRF inh: 47; Apaf1 inhib: 1

Results for COC/C=C/C1=CC2=CC(=O)C(C)(OC(=O)c3cnc4ccccc4n3)C(=O)C2=CN1C1CCCCC1 (centres undefined) ?
PAD4 inh: 0; UBC13 polyUb: -46; GSTO1 inh: 36*; SUMO HTRF inh: 15; Apaf1 inhib: 17

How did CCOC(=O)c1ccc(N2CSC3=C(C#N)C(c4ccc(OC)cc4OC)CC(=O)N3C2)cc1 (centres undefined) do in these assays?
Rin1 Abl inh: 2; PAD4 inh: 3; UBC13 polyUb: -12; GSTO1 inh: 5; SUMO HTRF inh: 17; Apaf1 inhib: 50*

How did COc1ccc(CN2C(=O)c3cccc4cccc(c34)C2=O)cc1 do in these assays?
Rin1 Abl inh: 0; PAD4 inh: 1; UBC13 polyUb: 16; GSTO1 inh: -3; SUMO HTRF inh: 15; Apaf1 inhib: -14

How did O=C(O)CC(c1ccccc1)c1ccc2c(c1)OCO2 (centres undefined) do in these assays?
Rin1 Abl inh: 1

Results for CCN(CC)c1ccc(N=Cc2ccccc2[N+](=O)[O-])cc1 ?
Rin1 Abl inh: -1; PAD4 inh: 8; UBC13 polyUb: -47; GSTO1 inh: 69*; SUMO HTRF inh: 8; Apaf1 inhib: 62*

Results for O=C(NCc1ccccn1)C(=O)NCC1OCCN1S(=O)(=O)c1ccc([N+](=O)[O-])cc1 (centres undefined) ?
Rin1 Abl inh: -2; PAD4 inh: -3; UBC13 polyUb: -9; GSTO1 inh: -3; SUMO HTRF inh: 17; Apaf1 inhib: 7

Results for CCc1ccccc1N1CSC2=C(C#N)C(c3cc(OC)c(OC)cc3OC)CC(=O)N2C1 (centres undefined) ?
Rin1 Abl inh: 2; PAD4 inh: -19; UBC13 polyUb: -39; GSTO1 inh: 33; SUMO HTRF inh: 35; Apaf1 inhib: 43*

How did C[C@H](NC(=O)c1nc[nH]c1C(=O)N1CCN(c2ccccc2)CC1)c1ccccc1 do in these assays?
Rin1 Abl inh: 2; PAD4 inh: 1; UBC13 polyUb: -9; Apaf1 inhib: 18

Results for COc1ccc(-c2ccc3c(c2)S(=O)(=O)c2cccc(C(=O)NCc4cc(C)oc4C(F)(F)F)c2C3=O)cc1OC ?
Rin1 Abl inh: 5; PAD4 inh: 2; UBC13 polyUb: -4; Apaf1 inhib: -20

What do the screens show for `CC(C)CN=C(NS(=O)(=O)c1ccccc1)C(Cl)(Cl)Cl`?
Rin1 Abl inh: 3; PAD4 inh: -1; UBC13 polyUb: 0; GSTO1 inh: 78*; SUMO HTRF inh: 8; Apaf1 inhib: 3

What do the screens show for `O=C(O)c1ccc2c(c1)C(=O)/C(=C/c1ccccc1)C2=O`?
Rin1 Abl inh: -1; PAD4 inh: 3; UBC13 polyUb: -34; GSTO1 inh: 56*; SUMO HTRF inh: 39; Apaf1 inhib: 37

How did CCCCN1C(N)=NC[C@@H]1Cc1ccc(O)cc1 do in these assays?
Rin1 Abl inh: 1; PAD4 inh: 0; UBC13 polyUb: -2; GSTO1 inh: 7; SUMO HTRF inh: 10; Apaf1 inhib: -1

Results for Cc1cccc(C)c1NC(=O)CN(C)C(=O)c1ccccc1SCC(=O)N1CCCC1 ?
Rin1 Abl inh: -1; PAD4 inh: 5; UBC13 polyUb: 7; GSTO1 inh: 20; Apaf1 inhib: 42*

How did N#Cc1c(=O)c2nc(NCc3ccccc3)ncc2n2ccccc12 do in these assays?
Rin1 Abl inh: -7; PAD4 inh: 2; UBC13 polyUb: -16; GSTO1 inh: 21; SUMO HTRF inh: 51*; Apaf1 inhib: 16

Screening data deposited in PubChem BioAssay by several laboratories.
